# Measurements published in ChEMBL document CHEMBL4725313, “Development of phenylthiourea derivatives as allosteric inhibitors of pyoverdine maturation enzyme PvdP tyrosinase” (Bioorg Med Chem Lett, 2020).
# The source made the active and inactive calls. The rule behind the calls is not given here.
# Columns and labels:
# [1] = Inhibition of Pseudomonas aeruginosa PvdP tyrosinase
# [2] = tested on: Pseudomonas aeruginosa; experiment: Inhibition of Pseudomonas aeruginosa PvdP tyrosinase up to 100 uM relative to control; settings: dose microM <=100
# [3] = biological target: Mushroom tyrosinase (Agaricus bisporus, UniProt O42713+Q00024+C7FF04+C7FF05); experiment: Inhibition of mushroom tyrosinase
# [4] = Selectivity ratio of IC50 for mushroom tyrosinase to IC50 for Pseudomonas aeruginosa PvdP tyrosinase
# [5] = tested on: Pseudomonas aeruginosa; experiment: Non-competitive inhibition of Pseudomonas aeruginosa PvdP tyrosinase assessed as Km at 0.5 uM by Lineweaver-Burk double reciprocal plot analysis (reference value: 1.136 mM)
# [6] = tested on: Pseudomonas aeruginosa; experiment: Inhibition of Pseudomonas aeruginosa PvdP tyrosinase mutant at 1 uM
# [7] = tested on: Pseudomonas aeruginosa; experiment: Non-competitive inhibition of Pseudomonas aeruginosa PvdP tyrosinase assessed as Km at 0.2 uM by Lineweaver-Burk double reciprocal plot analysis (reference value: 1.136 mM)
# [8] = tested on: Pseudomonas aeruginosa; experiment: Non-competitive inhibition of Pseudomonas aeruginosa PvdP tyrosinase assessed as Vmax at 0.2 uM by Lineweaver-Burk double reciprocal plot analysis (reference value: 0.0155 1/min)
# [9] = tested on: Pseudomonas aeruginosa; experiment: Non-competitive inhibition of Pseudomonas aeruginosa PvdP tyrosinase assessed as Vmax at 0.5 uM by Lineweaver-Burk double reciprocal plot analysis (reference value: 0.0155 1/min)
# [10] = (§1) Inhibition of PvdP tyrosinase in Pseudomonas aeruginosa PAO1 assessed as reduction in pyoverdin production incubated for 24 hrs in low iron medium
# Method in brief: (§2)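 P. aeruginosa PAO1 grown 24 h in low-iron medium with a serial dilution of compound (200 - 0.79 µM; final DMSO 1%). Vehicle 1% DMSO as negative control. After incubation, pyoverdine read at 405 nm and cell growth at 600 nm.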
# [11] = tested on: Pseudomonas aeruginosa PAO1; experiment: as §1; method in brief: as §2
structure (smiles),measurement,setting,value
S=C(NCc1ccc(Br)cc1)Nc1ccccc1,IC50,[1]; read-out: IC50,23.5 µM
NC(=O)Nc1ccccc1 [PHENYLUREA],IC50,[1],Not Active
same,inhibition,[2],< 50%
Fc1ccc(CNC(=S)Nc2ccccc2)cc1,IC50,[1]; read-out: IC50,13.6 µM
Fc1ccc(CCNC(=S)Nc2ccccc2)cc1,IC50,[1]; read-out: IC50,22.6 µM
S=C(NCc1ccccc1)Nc1ccccc1,IC50,[1]; read-out: IC50,19.4 µM
CN(C)c1ccc(NC(=S)NCc2ccc(Cl)cc2)cc1,IC50,[1]; read-out: IC50,14.3 µM
Cc1ccc(NC(=S)NCc2ccc(Cl)cc2)cc1,IC50,[1]; read-out: IC50,22.3 µM
NC(=S)Nc1ccccc1 [PHENYLTHIOUREA],IC50,[1]; read-out: IC50,174 µM
COc1ccc(CN=C(S)Nc2ccccc2)cc1,IC50,[1]; read-out: IC50,19.3 µM
S=C(NCc1ccccc1Cl)Nc1ccccc1,IC50,[1]; read-out: IC50,7.9 µM
same,IC50,[3],> 500 µM
same,Ratio IC50,[4],> 500
S=C(NCc1c(Cl)cccc1Cl)Nc1ccccc1,IC50,[1]; read-out: IC50,7.6 µM
same,IC50,[3],> 500 µM
same,Ratio IC50,[4],> 500
CNC(=S)Nc1ccccc1,IC50,[1],Not Active
C=CCNC(=S)Nc1ccccc1,IC50,[1],Not Active
Fc1cccc(Cl)c1NC(=S)Nc1ccccc1,IC50,[1],Not Active
S=C(NCc1ccc(Cl)cc1)Nc1ccccc1,IC50,[1]; read-out: IC50,0.57 µM
same,IC50,[3],328 µM
same,Km,[5],1140 µM
same,inhibition,[6],inactive
same,Km,[7],1130 µM
same,Vmax,[8],0.0126 min⁻¹
same,Vmax,[9],0.0111 min⁻¹
same,IC50,[10],44.9 µM
same,inhibition,[11],Dose-dependent effect
same,Ratio IC50,[4],> 500
